In the EternaBench riboswitch data:

Tested on: MS2 coat protein
Assay: apparent Kd, MS2 coat protein; higher = weaker binding; RNA-MaP array; FMN 200 µM where present
Summary of the method: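 In 100 mM Tris-HCl pH 7.5, 80 mM KCl, 4 mM MgCl2, BSA, DTT, yeast tRNA and Tween-20, SNAP-549-labelled MS2 coat protein was titrated from 0.7 or 1.5 nM, doubling to 3 µM, over designs transcribed by stalled E. coli RNA polymerase on Illumina sequencing-chip clusters. This was done first without ligand, then with ligand held constant. After green signal was normalised to red-channel RNA signal and control-cluster median Fmax, the apparent Kd was taken as the median of filtered per-cluster binding-curve fits.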

[1] = designed as: OFF switch for flavin mononucleotide, no ligand
[2] = ligand present: flavin mononucleotide, designed as: OFF switch for flavin mononucleotide
[3] = designed as: ON switch for flavin mononucleotide, no ligand
[4] = ligand present: flavin mononucleotide, designed as: ON switch for flavin mononucleotide

Sequence	apparent Kd [1]	apparent Kd [2]	apparent Kd [3]	apparent Kd [4]
AAAAGAACGGCAGGAUAUGCAAGCACUGACCUCCCAAAAUAAAGAAACAUGAGGAUCACCCAUGUGCAGAAGGGCCAAAAGUGC	13.6 nM	12.3 nM	–	–
GACGAGUGAGGAUAUGGUGAGUAGUGCCUGAGCGCUGCUCACCAGAAGGCACAUGAGGAUCACCCAUGUAUGUC	13.5 nM	17.6 nM	–	–
ACCUUACAUGAGGAUCACCCAUGUUAGGAUAUCUCGCCUGCACAAACACAGCGCAGGCAGAGAAGGGACGCGGG	28.2 nM	35 nM	–	–
CUCAUGUGAGGAUAUGUACAGAAAAAAAUGGGUGAAACUGUACAGAAGGCACAUGAGGAUCACCCAUGUGCCUU	24.3 nM	12.2 nM	–	–
GAAUAAUUGAUCCAUUUUUAAAACAUGAGGAUCACCCAUGUGCAGGAUAUCGAUAGUUUUAAAUUCGAGAAGGGCAAGAACUGU	128 nM	173 nM	–	–
GGAUAGGACAGAGGAUAUACGUACUAGAGAUACUAGCAAAAUUUCCUCACAUGAGGAUCACCCAUGUAGAAGGCUGUCCUAUCG	21.4 nM	563 nM	–	–
AAUUCACAUGAGGAUCACCCAUGUAUUGCGAGCGCGAUUACGUAGGAUAUCCAUCAAAACAGAUAGGAGAAGGGCGUACUAUCU	–	–	253 nM	185 nM
ACUGCAUAGGCAGGAUAUGCAAAAGCAGAUGCAAAGCAUUUGAAUAACACAUGAGGAUCACCCAUGUAGAAGGGCCUGUGCAGU	20.1 nM	20.2 nM	–	–
AAUUCACAUGAGGAUCACCCAUGUCAGGAUAUGGUUUCACGUGUUUCUUUGCUUGAGGCCAGAAGGGACAGCUA	71.8 nM	94.4 nM	–	–
GGAAUGUCGGGAGGAUAUCCAAAUGUAUACAUAGGAGAAGGCCCGCACAUGAGGAUCACCCAUGUAAUAACGCGUGGCAUCAAC	82.8 nM	119 nM	–	–
GCAGAACAUGAGGAUCACCCAUGUCUCUAAAGUCGAGGAUAUGGGCAGGUUAUAUCCGAACCAGAAGGCGAUCUGC	–	–	127 nM	43.8 nM
CGGAAUUGUACAGGAUAUGAGGGUACCUGAGCCUCAGAAGGGUAGACCGACAUGAGGAUCACCCAUGUAUGCGGAUAACGUCCG	–	–	1180 nM	592 nM
CGCACUAUACAUGAGGAUCACCCAUGUUAACAUGAGCUAUUCAGAAGGCAUAAUUAGAGAAUAAAUGAGGAUAUGAUUAGUGCG	–	–	34.7 nM	18.8 nM
UCGUAUAAGGGCAUUACACAUGAGGAUCACCCAUGUACGUUAGAGGAUAUGCAUUUCAGUUGAACGUAGAAGGCUAGAGAAGGG	117 nM	103 nM	–	–
GUACUGUAGUGAGGAUAUACGAGAACGAUAGUUCGGCGAUCCAUUUAUACAUGAGGAUCACCCAUGUAGAAGGCACUUCAGUAC	6.26 nM	72.5 nM	–	–
UAUACUAGAUAGGAUAUACUAUAUAUAUUAUUCGUAGAAGGAUCUACAUGAGGAUCACCCAUGUUAACAGCAGU	47.6 nM	37 nM	–	–
GCAUUGAUAACAGGAUAUAUGAAUCCUACAUGAGGAUCACCCAUGUAGGUGAUCAGCCGCGAUUAGUAGAAGGGUUAUCAAUGC	–	–	11.4 nM	6.43 nM
AAUAAACUCACAGGAUAUAGCCGAGGUCGCGUGAACUUACAGGCGACGAGGCUAGAAGGGUGACCACAUGAGGAUCACCCAUGU	–	–	985 nM	106 nM
UUAUUUAUACAAGGAUAUCAGUUAGUUACAAUUCCUACAUGAGGAUCACCCAUGUUUUUUUUUUUUGAGAAGGUGUAUUGUCUG	–	–	45.2 nM	52.9 nM
CGGUCUUGCAACUAUUUGUUUCACAUGAGGAUCACCCAUGUCAGAAGGAGGUGCAUAUAUUAGACCUAGGAUAUGACGUGUAAA	9.79 nM	28.4 nM	–	–
AUAUAUAUAUCAGGAUAUGGACAGGCCUGUUCGUAUUAAGACAUUAACAUGAGGAUCACCCAUGUCCAGAAGGGAUAUAUAUAU	109 nM	86.9 nM	–	–

Sequence	apparent Kd [1]	apparent Kd [2]	apparent Kd [3]	apparent Kd [4]
AGAAAACAUGAGGAUCACCCAUGUCAGGAUAUCCUGCGGCGAUACAAGCCACGUUGUCGGAGAAGGGACAGGGA	58 nM	89.7 nM	–	–
GGCGGCGCGGGCCACCGCAGGGCCAGAAGGACAUGAGGAUCACCCAUGUGGCAGGACAGGGCGGUGUAGGAUAUGGCAGGCUGG	8.35 nM	10.6 nM	–	–
UGUAUGUAGGAGAAGGAGGACUUCAUGAGGAUCACCCAUGUGUUAGGACUUAGGAUAUUUGACGACAUGAGGAUCACCCAUGUG	–	–	58.3 nM	49.6 nM
AAUUAUUAUUGAGGAUAUGGUAGUGAAACACUACCAGAAGGCGGUAUAAACAUGAGGAUCACCCAUGUGAGCCUGAUGCUUAUG	24.2 nM	44.2 nM	–	–
AAUUAAGAUCAAGGAUAUCACGUCGAAUAGACGUGAGAAGGUGAUCCAUACAUGAGGAUCACCCAUGUAUAACAUGAAUUAAUU	–	–	923 nM	170 nM
GUGGCCUAGGCACAGGAUAUGUUGCUCGUAACAUGAGGAUCACCCAUGUGCCUAUGAGAUUUAAUGCAGAAGGGUGCACGCCACG	–	–	173 nM	17.1 nM
AUAUAGGCUAACAUGAGGAUCACCCAUGUGUUAUACUUAAUAUAGGAUAUGUUUAUACUUUUUGGGCAGAAGGAUGGCCUAUAU	–	–	36.4 nM	27.3 nM
UUGGACGUCGUAGGAUAUGUAGGAUAUUCCUACAUGAGGAUCACCCAUGUUGACAUGAAAGAAGGACAGAAGGACGAUGUCCAU	–	–	144 nM	5.77 nM
GCGUACAUAUCAGGAUAUCAUAUUAUUGUUUUACUCAGUGUAUACAUGAGGAUCACCCAUGUUCUUGAGAAGGGAUUACUACGC	15.2 nM	14.7 nM	–	–
AAUAACAGAGGAUAUACUAUUUUAUGUAUUUAUUAUUUUGAACAUGAGGAUCACCCAUGUAGAAGGCUGAGUAA	27.5 nM	23.1 nM	–	–
AAAUGACAUGAGGAUCACCCAUGUCCACCAAAUGGAGGAUAUUGGACGGCAAAACGUUGUUAAGAAGGCCGAAAUU	–	–	27.6 nM	22.3 nM
UAAUAAUAGCAAGGAUAUGAUUAUUAUAAUAUAUCAGAAGGUGCACAUGAGGAUCACCCAUGUUUUAUAAUUUGUAAUUUAAAU	54.4 nM	37.9 nM	–	–
AAGAAACAUGAGGAUCACCCAUGUAAAUUUAAGAGAGGAUAUCGUACAUGGAAGAUUUAACGAGAAGGCUCUAGAA	–	–	26 nM	16.1 nM
GUAGCUAUCGGAGGAUAUCCUCAGCGGAAACGCACAUGAGGAUCACCCAUGUAAAUAAAUAAUUAAGAGAAGGCCGAUAGCUAC	–	–	706 nM	55 nM
UGUCGGAACAGAGGAUAUUACAUGAGGAUCACCCAUGUAUGAACCAAUAGCUGGAAACAGCAAUGUAAGAAGGCUGCUCCGACA	11.9 nM	147 nM	–	–
UAAUUACCGAUCGGUUUGACUUAGCAGGAUAUACAUGAGGAUCACCCAUGUCAAGGGCGUGCCCGGUAGAAGGGUUGGGUUCAA	35.1 nM	54.9 nM	–	–
UCGCGGGAGCAGAAGGGAUAGGCCUAUUGUCGUGAGGUCUACACUUAACAUGAGGAUCACCCAUGUCAGGAUAUGCCCACGCGA	4.68 nM	4.64 nM	–	–
AAGUCUGGACGAGGAUAUCAGUUGUAUCUGGCAUCAACAUGAGGAUCACCCAUGUUGCAAUAGGGUGAGAAGGCGUUUGGGCAA	–	–	278 nM	29.7 nM
UCUGUUUUGCGAGGAUAUCGACCAUUCCUCUUAACAUGAGGAUCACCCAUGUGCUAAUCCUACAACGAGAAGGCGCUCAUACUC	250 nM	348 nM	–	–
CGCUCAAGAGAGAAGGAUAGAAUCAGAAGGCGUAACAUGAGGAUCACCCAUGUAAAGUAGUGUAACGAGGAUAUGAAAUGAGCG	11.8 nM	13.1 nM	–	–
